Measurements: ChEMBL document CHEMBL1156224, “Design, synthesis, and antibiofilm activity of 2-arylimino-3-aryl-thiazolidine-4-ones” (2010)
≈ marks a conversion by molar mass, not a printed value. Values belong to the compound of their own block, whether it stands above or below them.

Columns and labels:
Format in all cases: functional
[1] = test system: Staphylococcus epidermidis; assay: Antibacterial activity against Staphylococcus epidermidis RP62A assessed as colony number after 24 hrs microdilution agar plate method
Outline: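 MBC: 100 μl from each tube without visible growth in the MIC assay subcultured onto compound-free Mueller-Hinton agar, 37 °C for 24 h. Endpoint is the lowest concentration giving subcultures with no more than five colonies per plate.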

[2] = test system: Staphylococcus epidermidis; assay: Antibacterial activity against Staphylococcus epidermidis RP62A by broth microdilution method
Outline: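 MIC against S. epidermidis RP62A by CLSI broth microdilution run in tubes (tube-dilution).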

[3] = test system: Staphylococcus epidermidis; assay: Antibacterial activity against Staphylococcus epidermidis RP62A 6 hrs biofilm after 16 hrs by microtiter plate method
Outline: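 S. epidermidis RP62A overnight culture diluted 1:10 in TSB (OD600 0.6–0.8), then 1:200 in MH; inoculated into 96-well polystyrene wells, 37 °C for 6 h to form young biofilm. Wells washed four times with sterile PBS, fresh TSB with compound at various concentrations added, further 37 °C for 16 h.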

Structure (SMILES): COC(=O)c1cccc(-c2ccc(/C=C3\S/C(=N\c4ccccc4C)N(c4ccccc4C)C3=O)o2)c1
MBC [1]: > 200 µM | MIC [2]: > 200 µM | Activity [3]: >200 µM

Structure (SMILES): CCc1ccccc1/N=C1\S/C(=C\c2cccc(OCC(=O)OC)c2)C(=O)N1c1ccccc1CC
MBC [1]: > 200 µM | MIC [2]: > 200 µM | Activity [3]: >200 µM

Structure (SMILES): CCc1ccccc1/N=C1\S/C(=C\c2ccc(-c3cccc(C(=O)OC)c3)o2)C(=O)N1c1ccccc1CC
MBC [1]: > 200 µM | MIC [2]: > 200 µM | Activity [3]: >200 µM

Structure (SMILES): COc1cc(/C=C2\S/C(=N\c3ccccc3)N(c3ccccc3)C2=O)ccc1O
MBC [1]: > 200 µM | MIC [2]: > 200 µM | Activity [3]: >200 µM

Structure (SMILES): COC(=O)c1cccc(-c2ccc(/C=C3\S/C(=N\c4ccc(OC)cc4)N(c4ccc(OC)cc4)C3=O)o2)c1
MBC [1]: > 200 µM | MIC [2]: > 200 µM | Activity [3]: >200 µM

Structure (SMILES): COc1cc(/C=C2\S/C(=N\c3ccccc3)N(c3ccccc3)C2=O)ccc1OCC(=O)O
MBC [1]: > 200 µM | MIC [2]: > 200 µM | Activity [3]: >200 µM

Structure (SMILES): Cc1ccccc1/N=C1\S/C(=C\c2ccc(OCC(=O)O)cc2)C(=O)N1c1ccccc1C
MBC [1]: > 200 µM | MIC [2]: > 200 µM | Activity [3]: >200 µM

Structure (SMILES): COC(=O)COc1ccc(/C=C2\S/C(=N\c3ccccc3C)N(c3ccccc3C)C2=O)cc1
MBC [1]: > 200 µM | MIC [2]: > 200 µM | Activity [3]: >200 µM

Structure (SMILES): COC(=O)COc1ccc(/C=C2\S/C(=N\c3ccccc3C)N(c3ccccc3C)C2=O)cc1OC
MBC [1]: > 200 µM | MIC [2]: > 200 µM | Activity [3]: >200 µM

Structure (SMILES): CCc1ccccc1/N=C1\S/C(=C\c2ccc(OCC(=O)OC)cc2)C(=O)N1c1ccccc1CC
MBC [1]: > 200 µM | MIC [2]: > 200 µM | Activity [3]: >200 µM

Structure (SMILES): CN(C)c1ccc(/C=C2\S/C(=N\c3ccccc3)N(c3ccccc3)C2=O)cc1
MBC [1]: > 200 µM | MIC [2]: > 200 µM | Activity [3]: >200 µM

Now from value to compound, other results behind:

MIC [2]: > 200 µM
Structure (SMILES): Cc1ccccc1/N=C1\S/C(=C\c2ccc(O)cc2)C(=O)N1c1ccccc1C
MBC [1]: > 200 µM | Activity [3]: >200 µM

MIC [2]: 50 µM (≈ 25.8 µg/mL)
Structure (SMILES): CCc1ccccc1/N=C1\S/C(=C\c2ccc(OCC(=O)O)c(OC)c2)C(=O)N1c1ccccc1CC
MBC [1]: 100 µM | Activity [3]: 100 µM

MIC [2]: > 200 µM
Structure (SMILES): COc1cc(/C=C2\S/C(=N\c3ccccc3C)N(c3ccccc3C)C2=O)ccc1O
MBC [1]: > 200 µM | Activity [3]: >200 µM

MIC [2]: 12.5 µM (≈ 6.18 µg/mL)
Structure (SMILES): Cc1ccccc1/N=C1\S/C(=C\c2ccc(-c3cccc(C(=O)O)c3)o2)C(=O)N1c1ccccc1C
MBC [1]: 25 µM | Activity [3]: 25 µM

MIC [2]: > 200 µM
Structure (SMILES): COc1cc(/C=C2\S/C(=N\c3ccccc3C)N(c3ccccc3C)C2=O)ccc1OCC(=O)O
MBC [1]: > 200 µM | Activity [3]: >200 µM

MIC [2]: 50 µM (≈ 24.3 µg/mL)
Structure (SMILES): CCc1ccccc1/N=C1\S/C(=C\c2ccc(OCC(=O)O)cc2)C(=O)N1c1ccccc1CC
MBC [1]: 100 µM | Activity [3]: 100 µM

MIC [2]: 50 µM (≈ 24.3 µg/mL)
Structure (SMILES): CCc1ccccc1/N=C1\S/C(=C\c2cccc(OCC(=O)O)c2)C(=O)N1c1ccccc1CC
MBC [1]: 100 µM | Activity [3]: 100 µM

MIC [2]: > 200 µM
Structure (SMILES): CCc1ccccc1/N=C1\S/C(=C\c2ccc(O)cc2)C(=O)N1c1ccccc1CC
MBC [1]: > 200 µM | Activity [3]: >200 µM

MIC [2]: > 200 µM
Structure (SMILES): CCc1ccccc1/N=C1\S/C(=C\c2cccc(O)c2)C(=O)N1c1ccccc1CC
MBC [1]: > 200 µM | Activity [3]: >200 µM

MIC [2]: > 200 µM
Structure (SMILES): COC(=O)COc1ccc(/C=C2\S/C(=N\c3ccccc3)N(c3ccccc3)C2=O)cc1OC
MBC [1]: > 200 µM | Activity [3]: >200 µM

MIC [2]: > 200 µM
Structure (SMILES): COC(=O)c1cccc(-c2ccc(/C=C3\S/C(=N\c4ccc(C)cc4)N(c4ccc(C)cc4)C3=O)o2)c1
MBC [1]: > 200 µM | Activity [3]: >200 µM

MIC [2]: 12.5 µM (≈ 6.53 µg/mL)
Structure (SMILES): CCc1ccccc1/N=C1\S/C(=C\c2ccc(-c3cccc(C(=O)O)c3)o2)C(=O)N1c1ccccc1CC
MBC [1]: 25 µM | Activity [3]: 25 µM

MIC [2]: 6.25 µM (≈ 3.09 µg/mL)
Structure (SMILES): Cc1ccc(/N=C2\S/C(=C\c3ccc(-c4cccc(C(=O)O)c4)o3)C(=O)N2c2ccc(C)cc2)cc1
MBC [1]: 25 µM | Activity [3]: 12.5 µM

MIC [2]: 6.25 µM (≈ 3.29 µg/mL)
Structure (SMILES): COc1ccc(/N=C2\S/C(=C\c3ccc(-c4cccc(C(=O)O)c4)o3)C(=O)N2c2ccc(OC)cc2)cc1
MBC [1]: 25 µM | Activity [3]: 6.25 µM
